Hits are enriched below; roughly 3.1% of the tested compounds scored in any of these assays.
NadD inh: NadD (S. aureus) enzyme inhibition. purified NadD enzyme, colorimetric absorbance read-out. 360,000 tested, 0.78% active. inhibition, % at 20 µM. AID 602399; in the data active = inhibition above about 26%
Fh CTSL1 inh: cathepsin L1 inhibition, PFM18AAP counter-screen; recombinant F. hepatica cathepsin L1, Z-Leu-Arg-MCA fluorescence; inhibition, % at 5.96 µM; 300,000 tested, 0.49% active; AID 1906;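 active = inhibition above the mean of all tested compounds plus 3 SD, set per screening campaign, cut at about 17% in these data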;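 note: 0% = plate median of test compound wells and 100% = 1 µM Z-Phe-Ala-diazomethylketone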
core dimer inh: HCV core protein dimerization inhibition; TR-FRET GST/Flag-core106 dimerization, 1536-well; inhibition, % at 5 µM; 300,000 tested, 0.33% active; AID 1899;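 active = inhibition above the mean of all tested compounds plus 3 SD, set per screening campaign, cut at about 45% in these data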
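Test system: GST/Flag-tagged HCV core106 proteins; Medium: KF-containing HEPES buffer, pH 7.45, DTT, CHAPS, BSA; Times: compound-protein-antibody incubation 4 h at 22.5 °C; Detection: TR-FRET 671 and 617 nm emission; Benchmarks: wells lacking GST-core106 and wells with excess unlabelled core106.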
PP5 inh: inhibitors of human protein phosphatase 5 (PP5) | 320,000 tested, 0.18% active | inhibition, % at 6.7 µM | purified PP5c, OMFP substrate fluorescence | P53041;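 active = inhibition above the campaign's mean inhibition across all tested compounds plus 3 SD, cut at about 9.5% in these data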;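 note: 0% = DMSO only and 100% = 100 µM cantharidin control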
PP1 counter: PP1-alpha (human) inhibition in PP5 counter-screen; 320,000 tested, 0.9% active; AID 2235; P62136; inhibition, % at 6.7 µM; purified PP1alpha, OMFP fluorescence;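 active = inhibition above the mean inhibition of all tested compounds plus 3 SD, computed separately for each screening campaign, cut at about 15% in these data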
Target sequence (P62136 whole entry, looked up): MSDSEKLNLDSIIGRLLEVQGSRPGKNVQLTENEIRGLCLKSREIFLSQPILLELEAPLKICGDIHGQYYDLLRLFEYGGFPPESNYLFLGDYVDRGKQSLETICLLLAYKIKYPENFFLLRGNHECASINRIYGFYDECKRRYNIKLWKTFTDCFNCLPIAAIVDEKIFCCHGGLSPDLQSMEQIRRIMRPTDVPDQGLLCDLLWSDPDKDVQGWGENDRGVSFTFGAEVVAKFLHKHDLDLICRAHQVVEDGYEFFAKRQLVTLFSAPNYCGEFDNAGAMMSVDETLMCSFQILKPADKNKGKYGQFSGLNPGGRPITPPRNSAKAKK
Myeloid diff MLP: compounds promoting myeloid differentiation | ER-HoxA9 myeloid progenitors, lysozyme-GFP differentiation, flow cytometry | AID 624256 | calls only at 10 µM | 360,000 tested, 1% active;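 active = normalized GFP-positive differentiation at or above the plate's own cutoff, the solvent-only control mean plus 3 SD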;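 note: cells exposed to compound for four days before flow analysis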
Myeloid diff CP1: myeloid differentiation induction; shares compounds with Myeloid diff MLP; ER-HoxA9 myeloid progenitors, GFP/Mac1 double-positive flow; calls only; 2,300 tested, 2% active;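 active = share of green or green-and-red cells above 9 and 9% in run 1 or 4 and 3% in run 2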
GFP autofluor: flagged as fluorescent in myeloid differentiation counter-screen; fluorescence response, % (concentration not given with the values); 2,300 tested, 7.4% active; AID 651707; shares compounds with Myeloid diff MLP; ER-HoxA9 myeloid progenitors, no estrogen, GFP autofluorescence flow cytometry; vehicle wells 0%, positive control 100%;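 active = over 5% cells positive for green fluorescent reporter, or over 2% positive for both it and APC stain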;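 note: range taken on the double positive population between DMSO and positive control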
* hit, by the source's call.

`COC(=O)c1cc(NC(=O)CN2CCc3cc4c(cc3C2)OCCCO4)cc(C(=O)OC)c1` gave NadD inh -5, Fh CTSL1 inh 0, core dimer inh 2, PP5 inh 5, PP1 counter -2, Myeloid diff MLP inactive, Myeloid diff CP1 inactive and GFP autofluor 0.
`CCc1cc(=O)oc2cc(C)cc(OCC(=O)NCCCN3CCOCC3)c12` gave NadD inh -3, Fh CTSL1 inh 5, core dimer inh -10, PP5 inh 3, PP1 counter -5 and Myeloid diff MLP inactive.
Screening CCN(CC(=O)Nc1c(F)cccc1F)C(=O)CCCc1cccs1 returned NadD inh -6, PP5 inh 1, PP1 counter -2 and Myeloid diff MLP inactive.
O=C(Nc1cccc(S(=O)(=O)N2CCOCC2)c1)c1ccc2ccccc2n1 was read as NadD inh -4, Fh CTSL1 inh -2, core dimer inh -3, PP5 inh 3, PP1 counter 3 and Myeloid diff MLP inactive.
For Cc1cc(C)nc(SCc2ccc(C(=O)N/N=C/c3ccccn3)cc2)n1 the results were NadD inh -10, Fh CTSL1 inh -3, core dimer inh 3, PP5 inh 1, PP1 counter 4, Myeloid diff MLP inactive, Myeloid diff CP1 inactive and GFP autofluor 0.
`CC(C)[C@H](NC(=O)N1c2ccccc2NC(=O)[C@@H]1C(C)C)C(=O)N[C@H](Cc1ccccc1)C(=O)O` gave NadD inh 3, Fh CTSL1 inh -2, core dimer inh 0, PP5 inh 1, PP1 counter -8 and Myeloid diff MLP inactive.
CN(CC(=O)NCC1CCCCC1)CC(=O)Nc1ccccc1Br was read as NadD inh -3, PP5 inh 1, PP1 counter 0 and Myeloid diff MLP inactive.
COc1ccc([C@@H]2[C@@H]3C(=O)N(C(C)(C)C)C(=O)[C@@H]3[C@]3(C)C(=O)N(c4ccc(C)cc4)C(=O)N23)cc1 was read as NadD inh 1, Fh CTSL1 inh -1, core dimer inh -2, PP5 inh 1, PP1 counter -8 and Myeloid diff MLP inactive.
For CC1CCCN(C(=O)COC(=O)c2cc(-c3cccs3)nn2-c2ccccc2)C1 (stereo not drawn) the results were NadD inh -3, Fh CTSL1 inh 1, core dimer inh 12, PP5 inh 3, PP1 counter 2 and Myeloid diff MLP inactive.
For CCSC1=N/C(=C\c2ccc3c(c2)OCO3)C(=O)S1 the results were NadD inh 0, Fh CTSL1 inh 0, core dimer inh 6, PP5 inh 3, PP1 counter -2 and Myeloid diff MLP inactive.
Cc1ccc(-c2nnc(N(C)C(=O)c3cccnc3)s2)cc1 was read as NadD inh 0, Fh CTSL1 inh 0, core dimer inh -2, PP5 inh 1, PP1 counter 1, Myeloid diff MLP inactive, Myeloid diff CP1 inactive and GFP autofluor 0.
Cc1ccc(CNC(=O)c2ccc(N3CCC4(CC3)CC(c3cccc(Br)c3)=NO4)c(NC(=O)c3ccco3)c2)cc1 was read as NadD inh 26, Fh CTSL1 inh 1, core dimer inh 2, PP5 inh 0, PP1 counter 12 and Myeloid diff MLP inactive.
C=CCNC(=O)c1cc2c(=O)n3ccccc3nc2s1 was read as NadD inh -2, Fh CTSL1 inh 5, core dimer inh 2, PP5 inh 2, PP1 counter 5 and Myeloid diff MLP inactive.
For Cc1ccc(S(=O)(=O)N2[C@@H](Cc3ccccc3)CO[C@H]2CC(=O)c2cccs2)cc1 the results were Myeloid diff MLP inactive.
COCCN=C1N[C@@H](c2ccccc2)C(C(=O)OC)=C(C)N1Cc1ccccc1 was read as NadD inh 0, Fh CTSL1 inh 0, core dimer inh 8, PP5 inh 0, PP1 counter -9 and Myeloid diff MLP inactive.
`NC(=O)CC(NC(=O)Cc1cccc2ccccc12)c1ccc(NC2CCCCCCC2)c([N+](=O)[O-])c1` (stereo not drawn) gave NadD inh 7, Fh CTSL1 inh 0, core dimer inh 4, PP5 inh -1, PP1 counter 13 and Myeloid diff MLP inactive.
`Cc1ccc(C(=O)N/C(=C\c2ccc(-c3cccc([N+](=O)[O-])c3)o2)C(=O)NC(C)(C)C)cc1` gave NadD inh 6, Fh CTSL1 inh 9, core dimer inh 23, PP5 inh 2, PP1 counter 5 and Myeloid diff MLP inactive.
Cc1cc(Br)ccc1NC(=O)CNC(=O)CSc1nccn1C was read as NadD inh 1 and Myeloid diff MLP inactive.
`CC(C)(C)c1ccc(OCc2ccc(C(=O)NCc3cccnc3)o2)cc1` gave NadD inh -5, Fh CTSL1 inh -1, core dimer inh -3, PP5 inh 5, PP1 counter 2 and Myeloid diff MLP inactive.
Screening COc1ccc2c(C)nc(Nc3nc(C)cc(C)n3)nc2c1 returned NadD inh 11, Fh CTSL1 inh 1, core dimer inh -1, PP5 inh 1, PP1 counter -1, Myeloid diff MLP inactive, Myeloid diff CP1 inactive and GFP autofluor 35*.
Screening O=C1NC[C@@H](c2ccccc2)OC(=O)[C@@H](Cc2ccc(F)cc2)CC/C=C/C[C@H]1CC(=O)N(CCO)Cc1ccccc1 returned NadD inh -5 and Myeloid diff MLP inconclusive.
For CC[n+]1c(C)cc(C)n1-c1ccccc1 the results were NadD inh 16, Fh CTSL1 inh -1, core dimer inh -1, PP5 inh 0, PP1 counter 1, Myeloid diff MLP inactive, Myeloid diff CP1 inactive and GFP autofluor 0.
Screening CC(C)(Oc1ccc(Br)cc1Cl)C(=O)Nc1ccon1 returned NadD inh -1, Fh CTSL1 inh 8, core dimer inh -3, PP5 inh 4, PP1 counter -16 and Myeloid diff MLP inactive.

Bioassay records as filed in PubChem BioAssay.
